Reference: ChEMBL document CHEMBL3272233, “Optical isomers of 2-(2-ethoxyphenoxymethyl)tetrahydro-1,4-oxazine (viloxazine) and related compounds” (1976)

Experiments:
[1] = test system: Mus musculus; test: Antidepressant activity in po dosed mouse assessed as antagonism of reserpine-induced hypothermia dosed 17 hrs after reserpine challenge; assay type: functional
In short: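 Oral dosing, with doses in mg/kg. The racemate and separated optical isomers were tested by the previously published method. Potency is expressed as the ED10 for antagonism of reserpine-induced hypothermia.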

[2] = test system: Mus musculus; test: Sedative activity in po dosed mouse assessed as reduction in locomotor activity during 60 mins period immediately prior to and after dosing; assay type: functional; conditions: 1 h, read-out: MED
In short: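 Given orally, with doses in mg/kg. The racemate and individual isomers were run by the earlier reported procedure. The value is the minimum effective dose that reduced locomotor activity.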

Work on `COc1cccc(OC[C@@H]2CNCCO2)c1` yielded an ED10 [1] greater than 100 mg/kg and a minimal effective dose [2] of 1 mg/kg.

`COc1cccc(OC[C@H]2CNCCO2)c1` gave an ED10 [1] greater than 100 mg/kg and a minimal effective dose [2] of 30 mg/kg.

In the case of `COc1cccc(OCC2CNCCO2)c1` (racemic), the ED10 [1] was greater than 100 mg/kg and the minimal effective dose [2] was 3 mg/kg.

For `CCOc1ccccc1OCC1CNCCO1` (racemic) [VILOXAZINE], the ED10 [1] was 0.3 mg/kg and the minimal effective dose [2] was 3 mg/kg.

In the case of `CCOc1ccccc1OC[C@H]1CNCCO1` [(R)-VILOXAZINE], the ED10 [1] was 1 mg/kg and the minimal effective dose [2] was 30 mg/kg.

Work on `CCOc1ccccc1OC[C@@H]1CNCCO1` [(S)-VILOXAZINE] yielded an ED10 [1] of 0.1 mg/kg and a minimal effective dose [2] of 1 mg/kg.
